Source: ChEMBL document CHEMBL1124115, “Synthesis and biological activity of CCK26-33-related analogues modified in position 31” (J Med Chem, 1988)
Square brackets hold non-standard residues; d marks the D form. Peptide text beside a SMILES is read from it. * marks the point of attachment. sY = N[C@@H](Cc1ccc(OS(=O)(=O)O)cc1)C(=O)O; Nle = CCCC[C@H](N)C(=O)O; Boc = CC(C)(C)OC(=O)*

Key:
[1] = organism: Cavia porcellus; assay: Agonist activity by measuring the ability to stimulate the contraction of the isolated guinea pig ileum.; format: functional
[2] = organism: Cavia porcellus; assay: Agonist activity by measuring the effect on amylase secretion from guinea pig acini.; format: functional
[3] = organism: Cavia porcellus; assay: Potency in displacing [3H]Boc(Nle28,Nle31)-CCk27-33 from guinea pig pancreatic acini.; format: functional
Procedure, shortened: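 Radioligand binding on guinea pig pancreatic acini with [3H]Boc(Nle28,Nle31)-CCK27-33 at 0.5 nM (KD = 1 nM). Values are mean ± SEM of three separate experiments, each run in triplicate.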

[4] = organism: Mus musculus; assay: Potency in displacing [3H]propionyl-CCK-8 from mouse brain membranes.; format: functional
Procedure, shortened: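 Displacement of [3H]propionyl-CCK8 at 0.4 nM (KD = 0.2 nM) from brain tissue. Data are mean ± SEM of three independent experiments, each in triplicate.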

[5] = target: T1, Cholecystokinin receptor (Mus musculus, UniProt O08786+P56481); assay: Potency in displacing [3H]propionyl-Cholecystokinin from mouse brain membranes.
T1 sequence (O08786 whole entry): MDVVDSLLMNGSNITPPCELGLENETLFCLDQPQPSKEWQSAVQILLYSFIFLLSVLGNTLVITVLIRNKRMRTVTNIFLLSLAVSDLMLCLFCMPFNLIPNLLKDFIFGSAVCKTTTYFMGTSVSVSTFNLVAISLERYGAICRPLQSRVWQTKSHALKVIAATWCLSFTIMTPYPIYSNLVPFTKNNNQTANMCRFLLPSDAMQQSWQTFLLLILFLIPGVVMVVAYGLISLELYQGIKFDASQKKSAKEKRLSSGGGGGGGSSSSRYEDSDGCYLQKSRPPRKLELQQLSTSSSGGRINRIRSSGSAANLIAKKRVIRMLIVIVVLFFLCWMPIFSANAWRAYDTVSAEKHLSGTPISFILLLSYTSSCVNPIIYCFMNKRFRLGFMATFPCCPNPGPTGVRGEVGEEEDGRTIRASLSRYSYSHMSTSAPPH
T1 sequence (P56481 whole entry): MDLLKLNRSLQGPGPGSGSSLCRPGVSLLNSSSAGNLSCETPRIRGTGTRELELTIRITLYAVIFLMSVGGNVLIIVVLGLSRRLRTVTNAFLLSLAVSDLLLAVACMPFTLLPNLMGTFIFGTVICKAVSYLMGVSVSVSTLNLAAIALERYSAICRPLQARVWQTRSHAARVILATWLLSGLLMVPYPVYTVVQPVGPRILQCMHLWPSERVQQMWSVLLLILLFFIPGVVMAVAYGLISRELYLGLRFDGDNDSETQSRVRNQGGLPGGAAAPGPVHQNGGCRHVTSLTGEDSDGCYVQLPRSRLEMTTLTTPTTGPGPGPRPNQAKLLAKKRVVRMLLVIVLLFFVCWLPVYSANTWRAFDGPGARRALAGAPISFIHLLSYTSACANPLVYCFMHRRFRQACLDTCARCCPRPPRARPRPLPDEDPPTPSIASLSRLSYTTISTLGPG
Procedure, shortened: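 Competition binding on brain membranes against [³H]propionyl-CCK₈ used at 0.4 nM (K_D = 0.2 nM). Values are mean ± SEM of three separate experiments, each run in triplicate.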

EC50 [1]	EC50 [2]	Ki [3]	Ki [4]	Compound	Ki [5]
190 nM	22 nM	390 nM	110 nM	CCCC[C@H](NC(=O)[C@H](Cc1ccc(OS(=O)(=O)O)cc1)NC(=O)OC(C)(C)C)C(=O)NCC(=O)N[C@@H](Cc1c[nH]c2ccccc12)C(=O)N[C@H](CCCN)C(=O)N[C@@H](CC(=O)O)C(=O)N[C@@H](Cc1ccccc1)C(N)=O	–
0.4 nM	0.16 nM	2.9 nM	0.13 nM	CCCC[C@H](NC(=O)[C@H](Cc1ccc(OS(=O)(=O)O)cc1)NC(=O)OC(C)(C)C)C(=O)NCC(=O)N[C@@H](Cc1c[nH]c2ccccc12)C(=O)N[C@@H](CCCC)C(=O)N[C@@H](CC(=O)O)C(=O)N[C@@H](Cc1ccccc1)C(N)=O (Boc-[sY][Nle]GW[Nle]DF-NH2)	–

The next lines start with the molecule.

Compound	EC50 [1]	EC50 [2]	Ki [3]	Ki [4]	Ki [5]
CCCC[C@H](NC(=O)[C@H](Cc1ccc(OS(=O)(=O)O)cc1)NC(=O)OC(C)(C)C)C(=O)NCC(=O)N[C@@H](Cc1c[nH]c2ccccc12)C(=O)N[C@@H](C)C(=O)N[C@@H](CC(=O)O)C(=O)N[C@@H](Cc1ccccc1)C(N)=O (Boc-[sY][Nle]GWADF-NH2)	110 nM	25 nM	1100 nM	14 nM	–
CSCC[C@H](NC(=O)[C@H](Cc1ccc(OS(=O)(=O)O)cc1)NC(=O)[C@@H](N)CC(=O)O)C(=O)NCC(=O)N[C@@H](Cc1c[nH]c2ccccc12)C(=O)N[C@@H](CCSC)C(=O)N[C@@H](CC(=O)O)C(=O)N[C@@H](Cc1ccccc1)C(N)=O [SINCALIDE]	0.7 nM	0.13 nM	2.5 nM	–	300 pM
CCCC[C@H](NC(=O)[C@H](Cc1ccc(OS(=O)(=O)O)cc1)NC(=O)OC(C)(C)C)C(=O)NCC(=O)N[C@@H](Cc1c[nH]c2ccccc12)C(=O)N[C@@H](CCC(=O)O)C(=O)N[C@@H](CC(=O)O)C(=O)N[C@@H](Cc1ccccc1)C(N)=O (Boc-[sY][Nle]GWEDF-NH2)	> 1000 nM	> 10000 nM	> 10000 nM	> 10000 nM	–
CCCC[C@H](NC(=O)[C@H](Cc1ccc(OS(=O)(=O)O)cc1)NC(=O)OC(C)(C)C)C(=O)NCC(=O)N[C@@H](Cc1c[nH]c2ccccc12)C(=O)N[C@@H](Cc1ccccc1)C(=O)N[C@@H](CC(=O)O)C(=O)N[C@@H](Cc1ccccc1)C(N)=O (Boc-[sY][Nle]GWFDF-NH2)	11 nM	3.4 nM	220 nM	3.7 nM	–
